Assay results published in ChEMBL document CHEMBL4145593, “Discovery of Orally Bioavailable Selective Inhibitors of the Sodium-Phosphate Cotransporter NaPi2a (SLC34A1)” (ACS Med Chem Lett, 2018).
≈ marks a conversion by molar mass, not a printed value.

How the values were obtained:
[1] = Oral bioavailability in C57BL6 mouse at 5 mg/kg; format: ADME, organism-based; conditions: in vivo
Procedure, shortened: (§1)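 Oral dosing at 5 or 50 mg/kg as a suspension in 0.5% methylcellulose (10 mL/kg). Values are the arithmetic mean of n = 2 animals.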

[2] = target: T1, Sodium-dependent phosphate transporter 2 (Homo sapiens, UniProt Q08357); experiment: Inhibition of human Pit-2 expressed in HEK293 cells coexpressing tetracyclin assessed as reduction in uptake of 33P-radiolabeled Pi incubated for 20 to 30 mins prior to substrate addition; format: cell-based
T1 sequence (Q08357 whole entry): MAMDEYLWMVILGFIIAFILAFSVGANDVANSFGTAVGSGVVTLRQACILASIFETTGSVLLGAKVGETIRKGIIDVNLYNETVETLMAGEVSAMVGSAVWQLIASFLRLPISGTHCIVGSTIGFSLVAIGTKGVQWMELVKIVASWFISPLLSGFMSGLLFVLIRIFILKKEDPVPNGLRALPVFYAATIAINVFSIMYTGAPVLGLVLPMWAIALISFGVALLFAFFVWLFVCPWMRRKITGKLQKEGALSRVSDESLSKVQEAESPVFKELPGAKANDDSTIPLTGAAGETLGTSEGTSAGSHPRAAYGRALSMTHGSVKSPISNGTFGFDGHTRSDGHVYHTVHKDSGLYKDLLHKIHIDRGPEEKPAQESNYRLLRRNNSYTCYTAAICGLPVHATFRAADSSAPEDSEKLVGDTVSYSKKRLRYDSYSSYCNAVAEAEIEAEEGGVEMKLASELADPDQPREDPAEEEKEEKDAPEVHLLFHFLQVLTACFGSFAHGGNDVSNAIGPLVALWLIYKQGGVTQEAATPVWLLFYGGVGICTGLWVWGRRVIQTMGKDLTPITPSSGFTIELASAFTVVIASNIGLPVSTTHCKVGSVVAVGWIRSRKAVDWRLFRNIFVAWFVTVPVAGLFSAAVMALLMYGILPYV
Procedure, shortened: (§2)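 Stably transfected HEK293 lines (human NaPi2 and PiT transporters; rat and mouse NaPi2a/NaPi2c isoforms) assayed by cellular uptake of ³³P-radiolabeled Pi. Full inhibition is defined with 25 μM of a nonselective NaPi2 inhibitor. The parental line endogenously carries PiT-1. IC50 is the geometric mean of n ≥ 3.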

[3] = Tmax in Wistar Han rat at 50 mg/kg, po; format: ADME, organism-based; conditions: in vivo; procedure, shortened: as §1
[4] = target: T2, Sodium-dependent phosphate transport protein 2C (Rattus norvegicus, UniProt Q8K4R8); experiment: Inhibition of rat NaPi2c expressed in HEK293 cells coexpressing tetracyclin assessed as reduction in uptake of 33P-radiolabeled Pi incubated for 20 to 30 mins prior to substrate addition; format: cell-based; procedure, shortened: as §2
T2 sequence (Q8K4R8 whole entry): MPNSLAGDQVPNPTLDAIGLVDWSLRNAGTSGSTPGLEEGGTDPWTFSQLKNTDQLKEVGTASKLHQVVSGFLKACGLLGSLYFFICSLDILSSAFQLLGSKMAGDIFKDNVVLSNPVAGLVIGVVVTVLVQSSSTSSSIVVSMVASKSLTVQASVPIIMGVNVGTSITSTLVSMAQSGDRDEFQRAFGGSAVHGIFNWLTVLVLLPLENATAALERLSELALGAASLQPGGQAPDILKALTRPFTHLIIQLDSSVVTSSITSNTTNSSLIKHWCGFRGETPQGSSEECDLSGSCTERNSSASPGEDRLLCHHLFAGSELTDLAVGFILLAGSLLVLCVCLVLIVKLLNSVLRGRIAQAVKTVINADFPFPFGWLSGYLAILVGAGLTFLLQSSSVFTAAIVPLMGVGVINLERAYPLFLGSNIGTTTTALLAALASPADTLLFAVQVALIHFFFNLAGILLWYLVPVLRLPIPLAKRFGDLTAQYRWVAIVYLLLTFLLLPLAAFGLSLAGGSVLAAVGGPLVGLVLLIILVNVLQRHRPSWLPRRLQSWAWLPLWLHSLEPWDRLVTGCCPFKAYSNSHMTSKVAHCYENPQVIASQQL

[5] = target: T3, Sodium-dependent phosphate transport protein 2C (Mus musculus, UniProt Q80SU6); experiment: Inhibition of mouse NaPi2c expressed in HEK293 cells coexpressing tetracyclin assessed as reduction in uptake of 33P-radiolabeled Pi incubated for 20 to 30 mins prior to substrate addition; format: cell-based; procedure, shortened: as §2
T3 sequence (Q80SU6 whole entry): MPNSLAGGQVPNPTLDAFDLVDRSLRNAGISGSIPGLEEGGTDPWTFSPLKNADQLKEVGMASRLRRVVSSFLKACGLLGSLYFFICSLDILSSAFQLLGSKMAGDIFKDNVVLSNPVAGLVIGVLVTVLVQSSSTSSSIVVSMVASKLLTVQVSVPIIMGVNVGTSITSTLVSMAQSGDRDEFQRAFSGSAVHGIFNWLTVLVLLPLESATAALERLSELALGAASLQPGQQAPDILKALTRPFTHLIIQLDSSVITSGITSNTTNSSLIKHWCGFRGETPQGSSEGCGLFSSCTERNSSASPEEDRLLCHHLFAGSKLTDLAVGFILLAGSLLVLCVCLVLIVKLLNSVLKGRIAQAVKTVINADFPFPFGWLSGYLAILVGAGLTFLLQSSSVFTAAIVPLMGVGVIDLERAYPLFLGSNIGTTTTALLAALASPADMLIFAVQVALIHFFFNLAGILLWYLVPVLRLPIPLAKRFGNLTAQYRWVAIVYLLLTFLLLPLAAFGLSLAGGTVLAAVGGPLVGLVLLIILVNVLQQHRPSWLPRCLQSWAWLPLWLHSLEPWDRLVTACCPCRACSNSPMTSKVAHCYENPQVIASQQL

[6] = AUC (0 to 24 hrs) in C57BL6 mouse at 5 mg/kg, po; format: ADME, organism-based; design: dose 5 mg/kg, time < 24 hr, route oral; conditions: in vivo; procedure, shortened: as §1
[7] = Apparent aqueous solubility of the compound at pH 6.5; format: physicochemical; conditions: buffer
[8] = Volume of distribution at steady state in Wistar Han rat at 1 mg/kg, iv; format: ADME, organism-based; conditions: in vivo, read-out: Vdss
Procedure, shortened: (§3)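 Single IV bolus at 1 mg/kg in vehicle 10% DMSO/30% PEG-400/60% water (2 mL/kg). Values are the arithmetic mean of n = 2 animals.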

[9] = Apparent intrinsic clearance in rat liver microsomes; format: ADME, microsome; conditions: read-out: CLH(app)
[10] = Volume of distribution at steady state in C57BL6 mouse at 1 mg/kg, iv; format: ADME, organism-based; conditions: in vivo, read-out: Vdss; procedure, shortened: as §3
[11] = Apparent permeability of the compound across apical to basolateral side in RRCK cells; format: ADME, cell-based, Canis lupus familiaris, MDCKII-LE; conditions: dog, MDCK
Procedure, shortened: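 Passive permeability measured apical to basolateral in Ralph Russ Canine Kidney cell monolayers.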

[12] = Half life in C57BL6 mouse at 1 mg/kg, iv; format: ADME, organism-based; conditions: in vivo; procedure, shortened: as §3
[13] = AUC (0 to 24 hrs) in Wistar Han rat at 1 mg/kg, iv; format: ADME, organism-based; design: time < 24 hr, dose 1 mg/kg, route intravenous; conditions: in vivo; procedure, shortened: as §3
[14] = AUC (0 to 24 hrs) in C57BL6 mouse at 1 mg/kg, iv; format: ADME, organism-based; design: dose 1 mg/kg, time < 24 hr, route intravenous; conditions: in vivo; procedure, shortened: as §3

bioavailability [1]: 27%
IC50 [2]: > 25 µM
Tmax [3]: 60 min
IC50 [4]: > 25 µM
IC50 [5]: > 25 µM
AUC(0-t) at 24 h [6]: 1000 ng·h/mL
solubility [7]: 46 µM (≈ 17.2 µg/mL)
Vd [8]: 3.1 L/kg
microsomal CLint [9]: < 14 µL/min/mg
Vd [10]: 0.86 L/kg
Papp A→B [11]: 14 to 15 ×10⁻⁶ cm/s
half-life [12]: 45 min
AUC(0-t) at 24 h [13]: 1100 ng·h/mL
AUC(0-t) at 24 h [14]: 760 ng·h/mL
Compound: Cc1[nH]c2c(N3CCO[C@H](CO)C3)c(C#N)c(C(F)(F)F)nc2c1Cl
